In ChEMBL document CHEMBL1255410, “Activity of the investigational fluoroquinolone finafloxacin against ciprofloxacin-sensitive and -resistant Acinetobacter baumannii isolates” (2010):
In brackets after ≈: the same amount, converted by molar mass.

Legend:
Type in all cases: functional
Acinetobacter baumannii [1] = assay: Antimicrobial activity against Acinetobacter baumannii isolate 38 harboring GyrA Ser83-Leu mutation at pH 5.8
Summary of the method: (§1)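 Agar dilution MIC on Mueller-Hinton agar. For the acidic condition, HCl was added to bring the agar to pH 5.8 before pouring the antibiotic plates, and the pH was checked after the agar set. The standard condition was pH 7.2. Both drugs' plates were made the same day from fresh medium, and MICs were read at the same time.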

Acinetobacter baumannii [2] = assay: Antimicrobial activity against Acinetobacter baumannii isolate 65 harboring GyrA Ser83-Leu and ParC Ser80-Leu mutation at pH 5.8
Summary of the method: (§2)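 Agar dilution MIC on Mueller-Hinton agar acidified to pH 5.8 with HCl before the antibiotic-containing plates were poured. Agar pH was checked after solidifying. Plates were made the same day from fresh medium. Both fluoroquinolones were tested simultaneously against A. baumannii isolates with characterized gyrA/parC genes. MICs are in μg/ml.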

Acinetobacter baumannii [3] = assay: Antimicrobial activity against adeB overexpressing Acinetobacter baumannii isolate 68 harboring GyrA Ser83-Leu and ParC Ser80-Leu mutation at pH 5.8; summary of the method: as §2
Acinetobacter baumannii [4] = assay: Antimicrobial activity against Acinetobacter baumannii isolate 59 harboring GyrA Ser83-Leu and ParC Glu84-Lys mutation at pH 7.2
Summary of the method: (§3)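 Agar dilution MIC on Mueller-Hinton agar under standard conditions (pH 7.2). Antibiotic-containing plates were made the same day from freshly prepared medium. Agar pH was checked after solidifying. Both fluoroquinolones were tested simultaneously against A. baumannii isolates with characterized gyrA/parC genes. MICs are in μg/ml.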

Acinetobacter baumannii [5] = assay: Antimicrobial activity against Acinetobacter baumannii isolate 57 harboring GyrA Ser83-Leu and ParC Ser80-Phe mutation at pH 7.2; summary of the method: as §3
Acinetobacter baumannii [6] = assay: Antimicrobial activity against Acinetobacter baumannii isolate 9 at pH 7.2; summary of the method: as §3
Acinetobacter baumannii [7] = assay: Antimicrobial activity against Acinetobacter baumannii isolate 19 harboring GyrA Ser83-Leu mutation at pH 5.8
Summary of the method: (§4)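 MIC by agar dilution on Mueller-Hinton agar acidified to pH 5.8 with HCl before antibiotic-containing plates were poured. Agar pH was rechecked once the agar had solidified. Isolates had characterized gyrA/parC genes. Plates for both drugs were made the same day from fresh media, and MICs were read in parallel with the standard-pH set.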

Acinetobacter baumannii [8] = assay: Antimicrobial activity against Acinetobacter baumannii isolate 1 at pH 7.2
Summary of the method: (§5)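 MIC by agar dilution on Mueller-Hinton agar under standard conditions (pH 7.2), against isolates with characterized gyrA/parC genes. Agar pH was checked after solidifying. Plates for both drugs were prepared the same day from freshly made media, and MICs were determined simultaneously with the pH 5.8 set.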

Acinetobacter baumannii [9] = assay: Antimicrobial activity against Acinetobacter baumannii isolate 50 harboring GyrA Ser83-Leu and ParC Ser80-Leu mutation at pH 7.2; summary of the method: as §1
Acinetobacter baumannii [10] = assay: Antimicrobial activity against Acinetobacter baumannii isolate 23 harboring GyrA Glu87-Gly mutation at pH 7.2; summary of the method: as §5
Acinetobacter baumannii [11] = assay: Antimicrobial activity against Acinetobacter baumannii isolate 42 harboring GyrA Ser83-Leu mutation at pH 5.8; summary of the method: as §1
Acinetobacter baumannii [12] = assay: Antimicrobial activity against Acinetobacter baumannii isolate 40 harboring GyrA Ser83-Leu mutation at pH 5.8; summary of the method: as §1
Acinetobacter baumannii [13] = assay: Antimicrobial activity against Acinetobacter baumannii isolate 44 harboring GyrA Ser83-Leu and ParC Glu84-Lys mutation at pH 5.8; summary of the method: as §1
Acinetobacter baumannii [14] = assay: Antimicrobial activity against Acinetobacter baumannii isolate 14 at pH 5.8; summary of the method: as §4
Acinetobacter baumannii [15] = assay: Antimicrobial activity against Acinetobacter baumannii isolate 64 harboring GyrA Ser83-Leu and ParC Ser80-Leu mutation at pH 7.2; summary of the method: as §3
Acinetobacter baumannii [16] = assay: Antimicrobial activity against Acinetobacter baumannii isolate 59 harboring GyrA Ser83-Leu and ParC Glu84-Lys mutation at pH 5.8; summary of the method: as §2
Acinetobacter baumannii [17] = assay: Antimicrobial activity against adeB overexpressing Acinetobacter baumannii isolate 67 harboring GyrA Ser83-Leu and ParC Ser80-Leu mutation at pH 7.2; summary of the method: as §3
Acinetobacter baumannii [18] = assay: Antimicrobial activity against Acinetobacter baumannii isolate 8 at pH 5.8; summary of the method: as §2
Acinetobacter baumannii [19] = assay: Antimicrobial activity against Acinetobacter baumannii isolate 49 harboring GyrA Ser83-Leu and ParC Ser80-Leu mutation at pH 5.8; summary of the method: as §1
Acinetobacter baumannii [20] = assay: Antimicrobial activity against Acinetobacter baumannii isolate 28 harboring GyrA Ser83-Leu mutation at pH 7.2; summary of the method: as §5
Acinetobacter baumannii [21] = assay: Antimicrobial activity against Acinetobacter baumannii isolate 5 at pH 5.8; summary of the method: as §1
Acinetobacter baumannii [22] = assay: Antimicrobial activity against Acinetobacter baumannii isolate 62 harboring GyrA Ser83-Leu and ParC Ser80-Leu mutation at pH 7.2; summary of the method: as §3
Acinetobacter baumannii [23] = assay: Antimicrobial activity against Acinetobacter baumannii isolate 24 harboring GyrA Ser83-Leu mutation at pH 7.2; summary of the method: as §5
Acinetobacter baumannii [24] = assay: Antimicrobial activity against Acinetobacter baumannii isolate 36 harboring GyrA Ser83-Leu mutation at pH 7.2; summary of the method: as §1
Acinetobacter baumannii [25] = assay: Antimicrobial activity against Acinetobacter baumannii isolate 23 harboring GyrA Glu87-Gly mutation at pH 5.8; summary of the method: as §4
Acinetobacter baumannii [26] = assay: Antimicrobial activity against Acinetobacter baumannii isolate 25 harboring GyrA Ser83-Leu mutation at pH 7.2; summary of the method: as §5
Acinetobacter baumannii [27] = assay: Antimicrobial activity against Acinetobacter baumannii isolate 8 at pH 7.2; summary of the method: as §3
Acinetobacter baumannii [28] = assay: Antimicrobial activity against Acinetobacter baumannii isolate 47 harboring GyrA Ser83-Leu and ParC Ser80-Phe mutation at pH 5.8; summary of the method: as §1
Acinetobacter baumannii [29] = assay: Antimicrobial activity against Acinetobacter baumannii isolate 56 harboring GyrA Ser83-Leu and ParC Ser80-Leu mutation at pH 7.2; summary of the method: as §3
Acinetobacter baumannii [30] = assay: Antimicrobial activity against Acinetobacter baumannii isolate 22 harboring GyrA Ser83-Leu mutation at pH 7.2; summary of the method: as §5
Acinetobacter baumannii [31] = assay: Antimicrobial activity against Acinetobacter baumannii isolate 39 harboring GyrA Ser83-Leu mutation at pH 7.2; summary of the method: as §1
Acinetobacter baumannii [32] = assay: Antimicrobial activity against Acinetobacter baumannii isolate 34 harboring GyrA Ser83-Leu mutation at pH 7.2; summary of the method: as §1
Acinetobacter baumannii [33] = assay: Antimicrobial activity against Acinetobacter baumannii isolate 66 harboring GyrA Ser83-Leu mutation at pH 7.2; summary of the method: as §3
Acinetobacter baumannii [34] = assay: Antimicrobial activity against Acinetobacter baumannii isolate 26 harboring GyrA Ser83-Leu mutation at pH 5.8; summary of the method: as §4
Acinetobacter baumannii [35] = assay: Antimicrobial activity against Acinetobacter baumannii isolate 46 harboring GyrA Ser83-Leu and ParC Ser80-Leu mutation at pH 5.8; summary of the method: as §1
Acinetobacter baumannii [36] = assay: Antimicrobial activity against Acinetobacter baumannii isolate 66 harboring GyrA Ser83-Leu mutation at pH 5.8; summary of the method: as §2
Acinetobacter baumannii [37] = assay: Antimicrobial activity against Acinetobacter baumannii isolate 26 harboring GyrA Ser83-Leu mutation at pH 7.2; summary of the method: as §5
Acinetobacter baumannii [38] = assay: Antimicrobial activity against Acinetobacter baumannii isolate 53 harboring GyrA Ser83-Leu and ParC Ser80-Leu mutation at pH 7.2; summary of the method: as §1
Acinetobacter baumannii [39] = assay: Antimicrobial activity against Acinetobacter baumannii isolate 38 harboring GyrA Ser83-Leu mutation at pH 7.2; summary of the method: as §1

Structure (SMILES) | MIC (Acinetobacter baumannii [1]) [µg/mL] | MIC (Acinetobacter baumannii [2]) [µg/mL] | MIC (Acinetobacter baumannii [3]) [µg/mL] | MIC (Acinetobacter baumannii [4]) [µg/mL] | MIC (Acinetobacter baumannii [5]) [µg/mL] | MIC (Acinetobacter baumannii [6]) [µg/mL] | MIC (Acinetobacter baumannii [7]) [µg/mL] | MIC (Acinetobacter baumannii [8]) [µg/mL] | MIC (Acinetobacter baumannii [9]) [µg/mL] | MIC (Acinetobacter baumannii [10]) [µg/mL] | MIC (Acinetobacter baumannii [11]) [µg/mL] | MIC (Acinetobacter baumannii [12]) [µg/mL] | MIC (Acinetobacter baumannii [13]) [µg/mL] | MIC (Acinetobacter baumannii [14]) [µg/mL] | MIC (Acinetobacter baumannii [15]) [µg/mL] | MIC (Acinetobacter baumannii [16]) [µg/mL] | MIC (Acinetobacter baumannii [17]) [µg/mL] | MIC (Acinetobacter baumannii [18]) [µg/mL] | MIC (Acinetobacter baumannii [19]) [µg/mL] | MIC (Acinetobacter baumannii [20]) [µg/mL] | also measured
O=C(O)c1cn(C2CC2)c2cc(N3CCNCC3)c(F)cc2c1=O [CIPROFLOXACIN] | 128 (≈ 386 µM) | > 128 | > 128 | 128 (≈ 386 µM) | 128 (≈ 386 µM) | 0.25 (≈ 0.754 µM) | 4 (≈ 12.1 µM) | 0.06 (≈ 0.181 µM) | 128 (≈ 386 µM) | 4 (≈ 12.1 µM) | > 128 | > 128 | > 128 | 4 (≈ 12.1 µM) | > 128 | > 128 | > 128 | 2 (≈ 6.04 µM) | > 128 | 4 (≈ 12.1 µM) | MIC (Acinetobacter baumannii [21]): 2 µg/mL (≈ 6.04 µM); MIC (Acinetobacter baumannii [22]): 128 µg/mL (≈ 386 µM); MIC (Acinetobacter baumannii [23]): 4 µg/mL (≈ 12.1 µM); MIC (Acinetobacter baumannii [24]): 16 µg/mL (≈ 48.3 µM); MIC (Acinetobacter baumannii [25]): 32 µg/mL (≈ 96.6 µM); MIC (Acinetobacter baumannii [26]): 4 µg/mL (≈ 12.1 µM); MIC (Acinetobacter baumannii [27]): 0.25 µg/mL (≈ 0.754 µM); MIC (Acinetobacter baumannii [28]): > 128 µg/mL; MIC (Acinetobacter baumannii [29]): 128 µg/mL (≈ 386 µM); MIC (Acinetobacter baumannii [30]): 4 µg/mL (≈ 12.1 µM); MIC (Acinetobacter baumannii [31]): 16 µg/mL (≈ 48.3 µM); MIC (Acinetobacter baumannii [32]): 8 µg/mL (≈ 24.1 µM); MIC (Acinetobacter baumannii [33]): 32 µg/mL (≈ 96.6 µM); MIC (Acinetobacter baumannii [34]): 32 µg/mL (≈ 96.6 µM); MIC (Acinetobacter baumannii [35]): > 128 µg/mL; MIC (Acinetobacter baumannii [36]): 128 µg/mL (≈ 386 µM); MIC (Acinetobacter baumannii [37]): 4 µg/mL (≈ 12.1 µM); MIC (Acinetobacter baumannii [38]): 128 µg/mL (≈ 386 µM); MIC (Acinetobacter baumannii [39]): 32 µg/mL (≈ 96.6 µM)
N#Cc1c(N2C[C@@H]3NCCO[C@H]3C2)c(F)cc2c(=O)c(C(=O)O)cn(C3CC3)c12 [FINAFLOXACIN] | 2 (≈ 5.02 µM) | 8 (≈ 20.1 µM) | 4 (≈ 10 µM) | 64 (≈ 161 µM) | 32 (≈ 80.3 µM) | 0.25 (≈ 0.628 µM) | 0.12 (≈ 0.301 µM) | 0.12 (≈ 0.301 µM) | 16 (≈ 40.2 µM) | 8 (≈ 20.1 µM) | 2 (≈ 5.02 µM) | 2 (≈ 5.02 µM) | 4 (≈ 10 µM) | 0.25 (≈ 0.628 µM) | 64 (≈ 161 µM) | 8 (≈ 20.1 µM) | 64 (≈ 161 µM) | 0.12 (≈ 0.301 µM) | 2 (≈ 5.02 µM) | 16 (≈ 40.2 µM) | MIC (Acinetobacter baumannii [21]): 0.06 µg/mL (≈ 0.151 µM); MIC (Acinetobacter baumannii [22]): 64 µg/mL (≈ 161 µM); MIC (Acinetobacter baumannii [23]): 16 µg/mL (≈ 40.2 µM); MIC (Acinetobacter baumannii [24]): 16 µg/mL (≈ 40.2 µM); MIC (Acinetobacter baumannii [25]): 1 µg/mL (≈ 2.51 µM); MIC (Acinetobacter baumannii [26]): 16 µg/mL (≈ 40.2 µM); MIC (Acinetobacter baumannii [27]): 0.25 µg/mL (≈ 0.628 µM); MIC (Acinetobacter baumannii [28]): 4 µg/mL (≈ 10 µM); MIC (Acinetobacter baumannii [29]): 32 µg/mL (≈ 80.3 µM); MIC (Acinetobacter baumannii [30]): 8 µg/mL (≈ 20.1 µM); MIC (Acinetobacter baumannii [31]): 16 µg/mL (≈ 40.2 µM); MIC (Acinetobacter baumannii [32]): 16 µg/mL (≈ 40.2 µM); MIC (Acinetobacter baumannii [33]): 16 µg/mL (≈ 40.2 µM); MIC (Acinetobacter baumannii [34]): 2 µg/mL (≈ 5.02 µM); MIC (Acinetobacter baumannii [35]): 2 µg/mL (≈ 5.02 µM); MIC (Acinetobacter baumannii [36]): 2 µg/mL (≈ 5.02 µM); MIC (Acinetobacter baumannii [37]): 16 µg/mL (≈ 40.2 µM); MIC (Acinetobacter baumannii [38]): 32 µg/mL (≈ 80.3 µM); MIC (Acinetobacter baumannii [39]): 16 µg/mL (≈ 40.2 µM)
